Test results reported in ChEMBL document CHEMBL1141198, “Design and synthesis of tri-ring P3 benzamide-containing aminonitriles as potent, selective, orally effective inhibitors of cathepsin K” (J Med Chem, 2005).

How the values were obtained:
[1] = Maximum concentration in rat administered with 0.5 mg/kg, iv; type: ADME, organism-based; set-up: dose 0.5 mg/kg, route intravenous; conditions: in vivo
Procathepsin L = Procathepsin L (Homo sapiens, UniProt P07711); assay: Inhibitory constant against human cathepsin L using Z-Phe-Arg-AMC substrate
How it was run: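 Recombinant human cathepsin L at 500 pM in 50 mM MES pH 5.5, 2.5 mM DTT, 2.5 mM EDTA, 10% DMSO. Enzyme preincubated with inhibitor (8 concentrations) 30 min at 21–24 °C. Reaction started with 10 μM Z-Phe-Arg-AMC; AMC fluorescence (ex 355/em 460 nm) over first ~5 min. Ki(app) fitted with Morrison tight-binding model.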

[2] = target: Cathepsin K (Homo sapiens) (UniProt P43235); assay: Inhibitory constant against human cathepsin K using Z-Phe-Arg-AMC substrate
Osteoclast = assay: In vitro bone resorption in isolated rabbit osteoclasts; type: functional, cell-based; conditions: Oryctolagus cuniculus
How it was run: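 Bovine bone degraded by isolated rabbit osteoclasts; collagen degradation read by ELISA. 8-point dose–response curves; IC50 derived.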

[3] = Plasma clearance in rat administered with 0.5 mg/kg, iv; type: ADME, organism-based; set-up: dose 0.5 mg/kg, route intravenous
How it was run: (§1)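 Rats, three per study, cassette iv dosing of up to four compounds. Formulation DMSO (<20%), PEG 400 (<20%) and water at 0.5 mg/mL per compound, given at 1 mL/kg for 0.5 mg/kg per compound.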

Rattus norvegicus [4] = assay: Terminal half-life in rat administered with 0.5 mg/kg, iv; type: functional, organism-based; set-up: dose 0.5 mg/kg; how it was run: as §1
[5] = Volume of distribution in rat administered with 0.5 mg/kg, iv; type: ADME, organism-based; set-up: dose 0.5 mg/kg, route intravenous; conditions: in vivo, read-out: Vss; how it was run: as §1
Cathepsin S = Cathepsin S (Homo sapiens, UniProt P25774); assay: Inhibitory constant against human cathepsin S using Z-Val-Val-Arg-AMC substrate
How it was run: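 Recombinant human cathepsin S at 500 pM in 50 mM MES pH 6.5, 2.5 mM β-mercaptoethanol, 2.5 mM EDTA, 100 mM NaCl, 0.001% BSA, 10% DMSO. 30 min enzyme–inhibitor preincubation at 21–24 °C, 8 inhibitor concentrations. Started with 60 μM Z-Val-Val-Arg-AMC; initial rates by AMC fluorescence (ex 355/em 460). Ki(app) by Morrison tight-binding fit.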

Rattus norvegicus [6] = assay: Mean residence time in rat administered with 0.5 mg/kg, iv; type: functional, organism-based; set-up: dose 0.5 mg/kg; how it was run: as §1
Cathepsin B = Cathepsin B (Homo sapiens, UniProt P07858); assay: Inhibitory constant against human cathepsin B using Boc-Leu-Lys-Arg-AMC substrate
[7] = Maximum concentration in rat administered with 10 mg/kg, po; type: ADME, organism-based; set-up: dose 10 mg/kg, route oral; conditions: in vivo
How it was run: (§2)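 Single-compound rat PK: 0.5 mg/kg iv and 10 mg/kg oral. Bioavailability from oral versus iv exposure.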

Rattus norvegicus [8] = assay: Oral bioavailability in rat; type: functional, organism-based; how it was run: as §2
Rattus norvegicus [9] = species: Rattus norvegicus; assay: Terminal half-life in rat; type: functional, organism-based
Cathepsin K = target: T1, Cathepsin K (Oryctolagus cuniculus, UniProt P43236); assay: Inhibitory constant against rabbit cathepsin K using Z-Phe-Arg-AMC substrate; conditions: read-out: Ki app
T1 sequence (P43236 whole entry): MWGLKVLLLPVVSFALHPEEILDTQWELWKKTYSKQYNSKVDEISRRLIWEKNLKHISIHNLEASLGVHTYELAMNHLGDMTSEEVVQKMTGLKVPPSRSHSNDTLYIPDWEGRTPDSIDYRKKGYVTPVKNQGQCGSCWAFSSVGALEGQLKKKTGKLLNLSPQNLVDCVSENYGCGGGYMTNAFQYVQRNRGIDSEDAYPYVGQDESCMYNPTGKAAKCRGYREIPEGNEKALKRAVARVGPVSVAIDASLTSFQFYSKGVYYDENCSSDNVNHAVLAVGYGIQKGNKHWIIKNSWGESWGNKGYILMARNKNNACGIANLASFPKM

Rhesus monkey = assay: Reduction of collagen breakdown products in ovariectomized rhesus monkey dosed at 15, 3 and 0.6 mg/kg, po; type: functional, Macaca mulatta; set-up: scale not given: the % may be the effect or the level left
How it was run: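 OVX rhesus monkeys (mean age 15 y, 3 y post-surgery): vehicle 1% carboxymethylcellulose po qd 2 days, then compound po qd 8–11 days at 15, 3 or 0.6 mg/kg, then 3 days vehicle. Controls on vehicle for 13 days. 24-h urine collected pre-dose, during dosing and 10–17 days after; urinary NTx normalized to creatinine (nM/mM).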

[10] = Maximum concentration in rat administered with 20 mg/kg, po; type: ADME, organism-based; set-up: dose 20 mg/kg, route oral; conditions: in vivo
Rattus norvegicus [11] = assay: Time of peak concentration post-dose in rat administered with 10 mg/kg, po; type: functional, organism-based; set-up: dose 10 mg/kg; how it was run: as §2
Rattus norvegicus [12] = assay: Terminal half-life in rat administered with 10 mg/kg, po; type: functional, organism-based; set-up: dose 10 mg/kg; how it was run: as §2

Chain of Procathepsin L (P07711 whole entry): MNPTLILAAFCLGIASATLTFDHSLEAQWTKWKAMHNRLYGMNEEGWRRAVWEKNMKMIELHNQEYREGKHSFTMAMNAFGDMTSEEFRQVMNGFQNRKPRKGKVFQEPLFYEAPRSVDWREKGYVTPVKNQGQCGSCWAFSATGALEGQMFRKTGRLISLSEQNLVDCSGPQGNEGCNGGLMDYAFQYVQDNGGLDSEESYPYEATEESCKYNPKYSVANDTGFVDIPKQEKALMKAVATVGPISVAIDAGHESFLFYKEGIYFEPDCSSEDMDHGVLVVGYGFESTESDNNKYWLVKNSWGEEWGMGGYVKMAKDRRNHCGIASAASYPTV
Chain of Cathepsin S (P25774 whole entry): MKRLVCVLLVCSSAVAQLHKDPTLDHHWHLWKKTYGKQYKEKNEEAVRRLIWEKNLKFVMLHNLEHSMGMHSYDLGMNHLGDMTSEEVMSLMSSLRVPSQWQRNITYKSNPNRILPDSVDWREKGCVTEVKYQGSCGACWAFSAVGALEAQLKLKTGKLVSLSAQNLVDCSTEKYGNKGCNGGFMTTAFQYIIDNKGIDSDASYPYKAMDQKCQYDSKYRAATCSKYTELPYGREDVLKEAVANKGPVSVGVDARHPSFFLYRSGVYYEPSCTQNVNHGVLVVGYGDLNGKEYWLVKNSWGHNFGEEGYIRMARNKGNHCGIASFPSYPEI

Compound	Cmax [1] [nM]	Ki (Procathepsin L; read-out: Ki app) [nM]	Ki ([2]; read-out: Ki app) [nM]	IC50 (Osteoclast) [nM]	clearance [3] [mL/min/kg]	Vd [5] [L/kg]	Ki (Cathepsin S; read-out: Ki app) [nM]	Ki (Cathepsin B; read-out: Ki app) [nM]	T1/2 (Rattus norvegicus [4]) [h]	MRT (Rattus norvegicus [6]) [h]	bioavailability (Rattus norvegicus [8]) [%]	other results
N#CCNC(=O)C1(NC(=O)c2ccc(-c3csc(N4CCC(N5CCCCC5)CC4)n3)cc2)CCCCC1	–	8800	0.45	3	–	–	42000	690	–	–	35	Cmax [7]: 360 nM; T1/2 (Rattus norvegicus [9]): 3.35 h
CC(C)(C)N1CCN(c2nc(-c3ccc(C(=O)NC4(C(=O)NCC#N)CCCCC4)cc3)cs2)CC1	–	8800	0.29	1	–	–	19000	910	–	–	44	Cmax [7]: 800 nM; T1/2 (Rattus norvegicus [9]): 1.67 h
CN1CCN(c2nc(-c3ccc(C(=O)NC4(C(=O)NCC#N)CCCCC4)cc3)cs2)CC1	–	6000	0.2	5	–	–	47000	1000	–	–	68	Ki (Cathepsin K): 0.5 nM; Activity (Rhesus monkey): 76%; T1/2 (Rattus norvegicus [9]): 3.4 h; Cmax [10]: 1400 nM
N#CCNC(=O)C1(NC(=O)c2ccc(-c3ccc(N4CCNCC4)cc3)cc2)CCCCC1	500	7900	< 0.25	77	71	7.23	4900	420	1.4	1.73	21	Tmax (Rattus norvegicus [11]): 2 h; T1/2 (Rattus norvegicus [12]): 1.88 h
CC(C)(C)NC1CCN(c2ccc(-c3ccc(C(=O)NC4(C(=O)NCC#N)CCCCC4)cc3)cc2)CC1	360	–	–	40	84	10.7	–	–	1.93	2.17	–	Ki (Procathepsin L; read-out: Ki): 1600 nM; Ki ([2]; read-out: Ki): < 0.25 nM; Ki (Cathepsin S; read-out: Ki): 3900 nM; Ki (Cathepsin B; read-out: Ki): 76000 nM
CN1CCCC(Oc2ccc(-c3ccc(C(=O)NC4(C(=O)NCC#N)CCCCC4)cc3)cc2)C1 (centres undefined)	250	2300	0.67	10	104	8.46	13000	870	1.5	1.35	–	–
N#CCNC(=O)C1(NC(=O)c2ccc(-c3csc(N4CCC(N5CCOCC5)CC4)n3)cc2)CCCCC1	–	16000	< 0.25	3	–	–	6400	670	–	–	48	Cmax [7]: 1700 nM; T1/2 (Rattus norvegicus [9]): 5.33 h
COCCN1CCC(Oc2ccc(-c3ccc(C(=O)NC4(C(=O)NCC#N)CCCCC4)cc3)cc2)CC1	370	1200	< 0.25	21	43	3.27	6200	540	2.02	1.95	–	–

Now from value to molecule, other results behind:

Cmax [1] [nM]	Ki (Procathepsin L; read-out: Ki app) [nM]	Ki ([2]; read-out: Ki app) [nM]	IC50 (Osteoclast) [nM]	clearance [3] [mL/min/kg]	Vd [5] [L/kg]	Ki (Cathepsin S; read-out: Ki app) [nM]	Ki (Cathepsin B; read-out: Ki app) [nM]	Compound	T1/2 (Rattus norvegicus [4]) [h]	MRT (Rattus norvegicus [6]) [h]	bioavailability (Rattus norvegicus [8]) [%]	other results
1000	430	< 0.25	20	82	3.29	9100	380	N#CCNC(=O)C1(NC(=O)c2ccc(-c3ccc(S(=O)(=O)N4CCNCC4)cc3)cc2)CCCCC1	1.3	0.667	–	–
220	9100	< 0.25	59	231	25.3	16000	640	N#CCNC(=O)C1(NC(=O)c2ccc(-c3ccc(OC4CCN(CCO)CC4)cc3)cc2)CCCCC1	2.05	1.83	–	–
320	5600	< 0.25	20	97	11.1	12000	530	CN1CCC(Oc2ccc(-c3ccc(C(=O)NC4(C(=O)NCC#N)CCCCC4)cc3)cc2)CC1	1.9	1.9	–	–
1200	540	6.1	320	40	1.55	5500	56000	N#CCNC(=O)C1(NC(=O)c2ccc(-c3ccc(S(=O)(=O)N4CCN(CC(F)(F)F)CC4)cc3)cc2)CCCCC1	0.767	0.65	–	–
–	11000	< 0.25	13	67	11.2	7900	510	CC(C)(C)N1CCN(c2ccc(-c3ccc(C(=O)NC4(C(=O)NCC#N)CCCCC4)cc3)cc2)CC1	2.4	2.87	–	–
660	900	< 0.25	35	37	1.76	7900	280	N#CCNC(=O)C1(NC(=O)c2ccc(-c3ccc(C4(F)CCNCC4)cc3)cc2)CCCCC1	0.783	0.8	–	–
1400	74000	2.3	35	–	–	13000	3100	N#CCNC(=O)C1(NC(=O)c2ccc(-c3csc(N4CCOCC4)n3)cc2)CCCCC1	0.483	0.467	–	–
